The list is not random: actives were taken first. Their share in the collection is about 1.5%.
CXCR6 inh: inhibitors of human CXCR6 receptor; 360,000 tested, 0.36% active; inhibition, % at 20 µM; O00574; AID 602244; CHO-K1 PathHunter CXCR6 beta-arrestin, luminescence; in the data active = inhibition above about 34%, passing the limit was not always enough;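 also: antagonist mode with CXCL16 agonist at 10 nM final; 0% = 10 nM CXCL16 with DMSO and 100% = unstimulated wells without agonist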
Target sequence (O00574 whole entry, looked up): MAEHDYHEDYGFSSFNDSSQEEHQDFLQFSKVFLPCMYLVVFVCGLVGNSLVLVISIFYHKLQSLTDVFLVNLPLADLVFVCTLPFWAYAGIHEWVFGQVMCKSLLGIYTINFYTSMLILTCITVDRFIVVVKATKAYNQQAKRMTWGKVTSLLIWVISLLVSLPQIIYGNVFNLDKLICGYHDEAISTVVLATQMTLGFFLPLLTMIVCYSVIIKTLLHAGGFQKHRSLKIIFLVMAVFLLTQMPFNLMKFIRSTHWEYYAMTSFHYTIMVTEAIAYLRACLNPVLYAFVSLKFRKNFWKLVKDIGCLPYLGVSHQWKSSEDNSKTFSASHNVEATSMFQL
EBI2 antag: EBI2 (human) antagonism | P32249 | EBI2 beta-arrestin recruitment, luminescence, 7a,25-OHC stimulated | inhibition, % at 5 µM | 360,000 tested, 0.81% active | AID 651636; in the data active = inhibition above about 38%;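 also: enzyme fragment complementation signal reports receptor beta-arrestin coupling in cells; 0% = agonist plus DMSO wells and 100% = wells without agonist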
CCR6 antagonist: blocks CCL20-driven beta-arrestin recruitment at human CCR6; 340,000 tested, 0.49% active; inhibition, % at 20 µM; P51684; AID 493098; CHO-K1 CCR6 PathHunter beta-arrestin, luminescence, CCL20-stimulated;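 active = compounds whose inhibition of the agonist-driven luminescence signal at 20 µM reaches about 50%, limit read from the data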;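 also: cells stimulated with CCL20 at 14 nM final; plate controls were DMSO with CCL20 for no effect and DMSO without agonist for full effect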
APJ antag: antagonists of human APJ apelin receptor | P35414 | CHO-K1 APJ beta-arrestin complementation, luminescence | inhibition, % at 20 µM | 330,000 tested, 0.32% active | AID 2521;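 active = inhibition above about 40% at 20 µM, limit read from the data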;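 also: cells challenged with 10 nM apelin-13 agonist together with compound; plate controls were apelin-13 plus DMSO wells for no effect and DMSO wells lacking apelin-13 for full effect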
APJ ag: agonists of human APJ apelin receptor. P35414. CHO-K1 APJ PathHunter beta-arrestin, luminescence; 0% DMSO wells, 100% apelin. activation, % at 20 µM. 330,000 tested, 0.11% active;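 active = activation more than six SD over the plate average, tested at 20 µM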;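 also: 0% = DMSO alone and 100% = apelin-13 at 10 nM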
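Test system: CHO-K1 APJ beta-arrestin complementation cell line. Amount: cell density 1000 per well. Controls: DMSO negative, 10 nM Apelin-13 positive. Signal: luminescent beta-gal fragment complementation, chemiluminescent substrate. Read-out basis: agonist-driven arrestin binding to APJ. Timing: compound stimulation 90 min at 25 °C, detection 60 min.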
EBI2 conf: confirmation of human EBI2 receptor antagonists; shares compounds with EBI2 antag; EBI2 beta-arrestin luminescence, 7a,25-OHC antagonism; inhibition, % at 5 µM; 2,400 tested, 29% active;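 active = inhibition of at least 50%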
EBI2 agonist: counter-screen for EBI2 antagonists: EBI2 agonist activity; shares compounds with EBI2 antag; 2,400 tested, under 10 active; activation, % at 5 µM; EBI2-expressing cells, agonist mode, luminescence, 60 min; 0% vehicle, 100% 7α,25-dihydroxycholesterol control;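 active = activation of at least 50%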
bGal counter: beta-galactosidase inhibition counter-screen; shares compounds with EBI2 antag; purified beta-galactosidase, luminescent Galacton Star, 15 min; inhibition, % at 5 µM; AID 652176; 2,400 tested, 1% active;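 active = replicate-average signal at least 3 plate SD below neutral wells, shown as high inhibition, flagging enzyme-inhibiting false positives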;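 also: 0% = DMSO wells with enzyme and 100% = wells lacking enzyme; higher means stronger loss of beta-gal luminescence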
Active calls of the source: *.

For c1ccc(OCCNc2ccn3nc(-c4ccc(OCCN5CCOCC5)cc4)cc3n2)cc1 the results were CXCR6 inh -9 and EBI2 antag 1.
c1ccc(OCCN2CCN(C(c3ccccc3)c3ccccc3)CC2)cc1 was read as CXCR6 inh 17, EBI2 antag 45*, CCR6 antagonist 24, APJ antag 0, APJ ag -4, EBI2 conf 5, EBI2 agonist 0 and bGal counter -10.
COc1ccccc1N1CCN(C(=O)c2cc(-c3ccc(C)cc3)on2)CC1 was read as CXCR6 inh 0, EBI2 antag 64*, CCR6 antagonist 3, APJ antag 7, APJ ag -6, EBI2 conf 44, EBI2 agonist 0 and bGal counter 1.
Screening COc1cc2nc(CN3CCN(S(=O)(=O)c4ccc(Br)cc4)CC3)[nH]c(=O)c2cc1OC returned CXCR6 inh -3, EBI2 antag 55*, CCR6 antagonist 11, APJ antag 3, APJ ag 1, EBI2 conf 35, EBI2 agonist 2 and bGal counter 6.
Screening Cc1ccc(NC(=O)N2CCC(c3ccccc3)C2)cc1C (stereo not given) returned CXCR6 inh 6, EBI2 antag 73*, CCR6 antagonist 8, APJ antag -4, APJ ag 0, EBI2 conf 63*, EBI2 agonist 0 and bGal counter 0.
`CC1(C(=O)NS(=O)(=O)c2ccccc2C(F)(F)F)CCN1C(=O)CCC1CCCC1` (stereo not given) gave CXCR6 inh -8 and EBI2 antag -7.
Screening CC(=O)Nc1ccc(NC(=O)c2nc(S(=O)(=O)Cc3ccccc3)ncc2Cl)cc1 returned CXCR6 inh 25, EBI2 antag 0, CCR6 antagonist 9, APJ antag 11 and APJ ag 1.
COc1cccc(-c2nc3n(n2)CCc2ccccc2-3)c1 was read as CXCR6 inh 8 and EBI2 antag 17.
`Cc1ccccc1Oc1ncnc2oc(-c3ccccc3)cc12` gave CXCR6 inh -12, EBI2 antag 65*, CCR6 antagonist 2, APJ antag 10, APJ ag -4, EBI2 conf 38, EBI2 agonist -2 and bGal counter -9.
For Clc1ccc(CN(Cc2ccccc2)C(c2cccs2)c2nnnn2C2CCCC2)cc1 (stereo not given) the results were CXCR6 inh 5, EBI2 antag 31, CCR6 antagonist 1, APJ antag 14 and APJ ag -2.
CCOc1ccc(S(=O)(=O)N2CCN(C(=O)COc3ccc(Br)cc3)CC2)cc1 was read as CXCR6 inh -2, EBI2 antag 88*, CCR6 antagonist 22, APJ antag -17, APJ ag 0, EBI2 conf 81*, EBI2 agonist 1 and bGal counter 2.
For COc1ccc(-c2cc3nc(-c4ccccc4)cc(N4CCCC(O)C4)n3n2)cc1 (stereo not given) the results were CXCR6 inh -14, EBI2 antag 66*, CCR6 antagonist -10, APJ antag -4, APJ ag 2, EBI2 conf 55*, EBI2 agonist 1 and bGal counter 6.
COc1ccc(C=NNC(=O)CCCCC(=O)NN=Cc2ccc(OC)cc2)cc1 was read as CXCR6 inh 11, EBI2 antag 13 and CCR6 antagonist 6.
For CCOC(=O)N1CCN(C(=O)c2cc3ccccc3o2)CC1 the results were CXCR6 inh -7, EBI2 antag 64*, CCR6 antagonist -17, APJ antag 18, APJ ag -3, EBI2 conf 21, EBI2 agonist 0 and bGal counter 4.

Source: PubChem BioAssay (Sanford-Burnham Center for Chemical Genomics)
